From ChEMBL document CHEMBL1155944 (J Med Chem, 2008)

Tests used:
[1] = molecular target: Gamma-aminobutyric acid receptor subunit alpha-3 (Rattus norvegicus) (UniProt P20236); experiment: Intrinsic activity at recombinant rat GABAA alpha-3-beta-3-gamma-2 receptor expressed in HEK293 cells assessed as induction of current at 1 mM by whole-cell patch-clamp technique relative to GABA; format: cell-based
In short: (§1)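 Rat αiβ3γ2S receptors transiently expressed in HEK293 cells, with EGFP marking transfected cells, recorded 2 days after transfection. Whole-cell patch clamp in HEPES saline, pH 7.35. Drug applied alone at 1, 10, 100 and 1000 μM. […] Data from at least four cells.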

[2] = organism: Rattus norvegicus; experiment: Displacement of [3H]Muscimol from GABAA alpha-1-alpha-5 receptor in Sprague-Dawley rat brain cortex membrane at 1 mM
In short: (§2)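 Well-washed membranes from adult male Sprague-Dawley rat cortex or cerebellum (50–200 μg protein). Incubated 60 min on ice in 50 mM Tris/citrate, pH 7.3, with 6 nM [3H]muscimol and test compound. […] Filtered and counted by scintillation. IC50 and pseudo-Hill coefficient obtained by nonlinear regression.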

[3] = molecular target: Gamma-aminobutyric acid receptor subunit alpha-6 (Rattus norvegicus) (UniProt P30191); experiment: Displacement of [3H]Muscimol from GABAAalpha6 receptor in Sprague-Dawley rat brain cerebellum membrane at 100 uM; format: tissue-based; in short: as §2
Chain of Gamma-aminobutyric acid receptor subunit alpha-6 (Rattus norvegicus) (P30191 whole entry): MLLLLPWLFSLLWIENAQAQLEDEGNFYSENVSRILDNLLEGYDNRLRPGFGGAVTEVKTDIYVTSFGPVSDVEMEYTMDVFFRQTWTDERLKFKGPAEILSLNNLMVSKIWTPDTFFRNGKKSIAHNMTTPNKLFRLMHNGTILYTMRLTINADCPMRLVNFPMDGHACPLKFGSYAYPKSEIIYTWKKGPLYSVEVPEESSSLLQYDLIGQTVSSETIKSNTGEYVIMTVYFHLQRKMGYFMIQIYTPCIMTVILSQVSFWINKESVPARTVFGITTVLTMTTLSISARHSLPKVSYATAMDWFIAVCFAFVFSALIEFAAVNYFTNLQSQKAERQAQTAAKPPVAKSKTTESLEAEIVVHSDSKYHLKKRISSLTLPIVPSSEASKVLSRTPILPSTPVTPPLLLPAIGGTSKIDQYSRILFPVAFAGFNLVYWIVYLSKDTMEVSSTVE

[4] = molecular target: Gamma-aminobutyric acid receptor subunit alpha-4 (Rattus norvegicus) (UniProt P28471); experiment: Intrinsic activity at recombinant rat GABAA alpha-4-beta-3-gamma-2 receptor expressed in HEK293 cells assessed as induction of current at 1 mM by whole-cell patch-clamp technique relative to GABA; format: cell-based; in short: as §1
Chain of Gamma-aminobutyric acid receptor subunit alpha-4 (Rattus norvegicus) (P28471 whole entry): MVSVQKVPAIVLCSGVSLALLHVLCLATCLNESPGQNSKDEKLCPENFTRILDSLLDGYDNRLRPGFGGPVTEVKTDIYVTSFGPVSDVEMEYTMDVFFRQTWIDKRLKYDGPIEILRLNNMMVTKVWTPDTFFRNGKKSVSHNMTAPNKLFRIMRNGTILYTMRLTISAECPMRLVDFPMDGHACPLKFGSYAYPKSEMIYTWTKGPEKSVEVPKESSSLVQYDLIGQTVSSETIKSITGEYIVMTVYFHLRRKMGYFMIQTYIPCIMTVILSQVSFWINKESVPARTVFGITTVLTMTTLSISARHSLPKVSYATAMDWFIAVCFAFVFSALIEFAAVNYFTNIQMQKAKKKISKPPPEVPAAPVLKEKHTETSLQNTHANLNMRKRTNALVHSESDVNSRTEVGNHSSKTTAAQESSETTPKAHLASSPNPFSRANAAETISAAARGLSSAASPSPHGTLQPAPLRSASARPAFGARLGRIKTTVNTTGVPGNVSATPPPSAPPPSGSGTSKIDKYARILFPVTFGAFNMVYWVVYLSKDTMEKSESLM

[5] = organism: Rattus norvegicus; experiment: Displacement of [3H]Muscimol from GABAA alpha-1-alpha-5 receptor in Sprague-Dawley rat brain cortex membrane at 100 uM; in short: as §2
[6] = molecular target: GABA A receptor alpha-5/beta-3/gamma-2 (Rattus norvegicus) (UniProt P18508+P19969+P63079); experiment: Intrinsic activity at recombinant rat GABAA alpha-5-beta-3-gamma-2 receptor expressed in HEK293 cells assessed as induction of current at 1 mM by whole-cell patch-clamp technique relative to GABA; format: cell-based; in short: as §1
[7] = molecular target: Gamma-aminobutyric acid receptor subunit alpha-6 (Rattus norvegicus) (UniProt P30191); experiment: Displacement of [3H]Muscimol from GABAAalpha6 receptor in Sprague-Dawley rat brain cerebellum membrane at 1 mM; format: tissue-based; in short: as §2
[8] = molecular target: Gamma-aminobutyric acid receptor subunit alpha-6 (Rattus norvegicus, UniProt P30191); experiment: (§3) Displacement of [3H]Muscimol from GABAAalpha6 receptor in Sprague-Dawley rat brain cerebellum membrane; format: tissue-based; in short: as §2
Chain of Gamma-aminobutyric acid receptor subunit alpha-6 (P30191 whole entry): as the sequence (P30191 whole entry) above

[9] = molecular target: Gamma-aminobutyric acid receptor subunit alpha-6 (Rattus norvegicus) (UniProt P30191); experiment: as §3; format: tissue-based; in short: as §2
[10] = molecular target: GABA-A receptor; alpha-1/beta-2/gamma-2 (Rattus norvegicus) (UniProt P18508+P62813+P63138); experiment: Intrinsic activity at recombinant rat GABAA alpha-1-beta-3-gamma-2 receptor expressed in HEK293 cells assessed as induction of current at 1 mM by whole-cell patch-clamp technique relative to GABA; format: cell-based; in short: as §1
[11] = molecular target: T1, GABA A receptor alpha-2/beta-2/gamma-2 (Rattus norvegicus) (UniProt P18508+P23576+P63138); experiment: Intrinsic activity at recombinant rat GABAA alpha-2-beta-3-gamma-2 receptor expressed in HEK293 cells assessed as induction of current at 1 mM by whole-cell patch-clamp technique relative to GABA; format: cell-based; in short: as §1
[12] = molecular target: Gamma-aminobutyric acid receptor subunit alpha-6 (Rattus norvegicus) (UniProt P30191); experiment: Intrinsic activity at recombinant rat GABAA alpha-6-beta-3-gamma-2 receptor expressed in HEK293 cells assessed as induction of current at 1 mM by whole-cell patch-clamp technique relative to GABA; format: cell-based; in short: as §1
[13] = (§4) Displacement of [3H]Muscimol from GABAA alpha-1-alpha-5 receptor in Sprague-Dawley rat brain cortex membrane; in short: as §2
[14] = organism: Rattus norvegicus; experiment: as §4; in short: as §2
[15] = molecular target: Gamma-aminobutyric acid receptor subunit alpha-6 (Rattus norvegicus) (UniProt P30191); experiment: Antagonist activity at recombinant rat GABAA alpha-6-beta-3-gamma-2 receptor expressed in HEK293 cells assessed as inhibition of GABA-induced current at 1 mM by whole-cell patch-clamp technique; format: functional, cell-based; design: scale not given: the % may be the effect or the level left
In short: (§5)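 HEK293 cells transiently transfected by calcium phosphate with rat αi, β3, γ2S and EGFP cDNAs, recorded 2 days later. Whole-cell patch clamp in HEPES saline, pH 7.35. […] Response expressed relative to the GABA-alone current. Data from at least four cells.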

[16] = molecular target: Gamma-aminobutyric acid receptor subunit alpha-4 (Rattus norvegicus) (UniProt P28471); experiment: Antagonist activity at recombinant rat GABAA alpha-4-beta-3-gamma-2 receptor expressed in HEK293 cells assessed as inhibition of GABA-induced current at 1 mM by whole-cell patch-clamp technique; format: functional, cell-based; design: scale not given: the % may be the effect or the level left; in short: as §5
[17] = molecular target: T1, GABA A receptor alpha-2/beta-2/gamma-2 (Rattus norvegicus); experiment: Antagonist activity at recombinant rat GABAA alpha-2-beta-3-gamma-2 receptor expressed in HEK293 cells assessed as inhibition of GABA-induced current at 1 mM by whole-cell patch-clamp technique; format: functional, cell-based; design: scale not given: the % may be the effect or the level left; in short: as §5
[18] = Agonist activity at rat GABAA alpha-1F64C-beta-2 receptor mutant expressed in Xenopus laevis oocytes at -60 mV at 30 mM by Two-Electrode voltage clamp method; format: functional, Oocyte
In short: (§6)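 Rat α1β2 receptors (wt or cysteine mutant) expressed in Xenopus oocytes. Two-electrode voltage clamp at −60 mV, room temperature, Ca2+-free frog Ringer, pH 7.5. Increasing test concentrations applied alone. Currents normalized to the maximal GABA-induced current. Some dose-response curves had only two trials.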

[19] = Agonist activity at rat GABAA alpha-1S68C-beta-2 receptor mutant expressed in Xenopus laevis oocytes as inhibition of GABA-induced current at -60 mV by Two-Electrode voltage clamp method in presence of picrotoxinin; format: functional, cell-based; conditions: Oocyte
[20] = Agonist activity at rat GABAA alpha-1S68C-beta-2 receptor mutant expressed in Xenopus laevis oocytes at -60 mV by Two-Electrode voltage clamp method; format: functional, cell-based; conditions: Oocyte
[21] = molecular target: Gamma-aminobutyric acid receptor subunit alpha-1 (Rattus norvegicus) (UniProt P62813); experiment: Agonist activity at rat wild type GABAA alpha-1-beta-2 receptor expressed in Xenopus laevis oocytes assessed as inhibition of drug-induced current at -60 mV at 10 mM in presence of 100 uM picrotoxinin by Two-Electrode voltage clamp method; format: functional, cell-based; design: scale not given: the % may be the effect or the level left; conditions: Oocyte
Chain of Gamma-aminobutyric acid receptor subunit alpha-1 (Rattus norvegicus) (P62813 whole entry): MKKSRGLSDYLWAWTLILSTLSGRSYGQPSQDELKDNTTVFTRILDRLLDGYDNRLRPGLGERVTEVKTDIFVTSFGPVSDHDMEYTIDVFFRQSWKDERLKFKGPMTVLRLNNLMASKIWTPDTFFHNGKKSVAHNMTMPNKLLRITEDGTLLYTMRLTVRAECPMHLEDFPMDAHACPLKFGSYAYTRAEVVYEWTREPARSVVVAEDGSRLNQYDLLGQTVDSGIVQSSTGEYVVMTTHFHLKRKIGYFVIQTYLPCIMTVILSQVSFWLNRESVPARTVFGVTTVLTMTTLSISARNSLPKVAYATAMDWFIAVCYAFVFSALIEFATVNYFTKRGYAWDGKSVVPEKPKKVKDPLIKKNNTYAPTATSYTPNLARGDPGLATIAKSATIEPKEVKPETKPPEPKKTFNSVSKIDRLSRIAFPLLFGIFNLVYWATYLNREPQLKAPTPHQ
In short: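 Oocytes expressing rat α1β2, two-electrode voltage clamp at −60 mV. Several 10 mM test pulses applied, then washout. 100 μM picrotoxinin applied, immediately followed by co-application of 10 mM drug plus 100 μM picrotoxinin, and the current recorded.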

[22] = Agonist activity at rat GABAA alpha-1F64C-beta-2 receptor mutant expressed in Xenopus laevis oocytes assessed as inhibition of GABA-induced current at -60 mV by Two-Electrode voltage clamp method in presence of picrotoxinin; format: functional, cell-based; conditions: Oocyte
[23] = molecular target: Gamma-aminobutyric acid receptor subunit alpha-1 (Rattus norvegicus) (UniProt P62813); experiment: Agonist activity at rat wild type GABAA alpha-1-beta-2 receptor expressed in Xenopus laevis oocytes at -60 mV at 30 mM by Two-Electrode voltage clamp method; format: functional, cell-based; conditions: Oocyte; in short: as §6
[24] = molecular target: T1, GABA A receptor alpha-2/beta-2/gamma-2 (Rattus norvegicus); experiment: Antagonist activity at recombinant rat GABAA alpha-2-beta-3-gamma-2 receptor expressed in HEK293 cells assessed as inhibition of GABA-induced current at 1 uM by whole-cell patch-clamp technique; format: functional, cell-based; design: scale not given: the % may be the effect or the level left; in short: as §5
[25] = molecular target: T2, Gamma-aminobutyric acid receptor subunit alpha-1 (Rattus norvegicus, UniProt P62813+P63138); experiment: Agonist activity at rat wild type GABAA alpha-1-beta-2 receptor expressed in Xenopus laevis oocytes as inhibition of GABA-induced current at -60 mV by Two-Electrode voltage clamp method in presence of picrotoxinin; format: functional, cell-based, Oocyte
T2 sequence (P62813 whole entry, one chain of several): as the sequence (P62813 whole entry) above

[26] = molecular target: Gamma-aminobutyric acid receptor subunit alpha-1 (Rattus norvegicus) (UniProt P62813); experiment: Agonist activity at rat wild type GABAA alpha-1-beta-2 receptor expressed in Xenopus laevis oocytes as inhibition of GABA-induced current at -60 mV at 1 mM by Two-Electrode voltage clamp method; format: functional, cell-based; design: scale not given: the % may be the effect or the level left; conditions: Oocyte
In short: (§7)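 Xenopus oocytes injected with rat α1 (wt or cysteine mutant) plus β2 mRNA, kept 2–10 days at 17 °C. Two-electrode voltage clamp at −60 mV, room temperature, Ca2+-free frog Ringer, pH 7.5.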

[27] = Agonist activity at rat GABAA alpha-1S68C-beta-2 receptor mutant expressed in Xenopus laevis oocytes assessed as reduction of GABA-induced current at -60 mV at 10 mM by Two-Electrode voltage clamp method in presence of 450 uM 2-sulfonatoethyl methanethiosulfonate; format: functional, Oocyte; design: scale not given: the % may be the effect or the level left
[28] = Agonist activity at rat GABAA alpha-1F64C-beta-2 receptor mutant expressed in Xenopus laevis oocytes assessed as inhibition of GABA-induced current at -60 mV at 1 mM by Two-Electrode voltage clamp method; format: functional, Oocyte; design: scale not given: the % may be the effect or the level left; in short: as §7
[29] = Agonist activity at rat GABAA alpha-1R66C-beta-2 receptor mutant expressed in Xenopus laevis oocytes assessed as inhibition of GABA-induced current at -60 mV at 10 mM in presence of 2 mM 2-sulfonatoethyl methanethiosulfonate by Two-Electrode voltage clamp method; format: functional, Oocyte; design: scale not given: the % may be the effect or the level left
[30] = Agonist activity at rat GABAA alpha-1R66C-beta-2 receptor mutant expressed in Xenopus laevis oocytes assessed as reduction of GABA-induced current at -60 mV at 30 mM by Two-Electrode voltage clamp method in presence of 5.5 mM GABA; format: functional, Oocyte; design: scale not given: the % may be the effect or the level left
In short: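 α1R66Cβ2 oocytes, two-electrode voltage clamp at −60 mV. […] Then 10 mM MTSES (12 s) and 10 mM DTT (20 s) were applied. Reaction rate fitted monoexponentially against cumulative application time.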

[31] = Agonist activity at rat GABAA alpha-1S68C-beta-2 receptor mutant expressed in Xenopus laevis oocytes as inhibition of GABA-induced current at -60 mV at 1 mM by Two-Electrode voltage clamp method; format: functional, Oocyte; design: scale not given: the % may be the effect or the level left; in short: as §7
[32] = Agonist activity at rat GABAA alpha-1F64C-beta-2 receptor mutant expressed in Xenopus laevis oocytes assessed as reduction of GABA-induced current at -60 mV at 10 mM by Two-Electrode voltage clamp method in presence of 10 uM 2-sulfonatoethyl methanethiosulfonate; format: functional, Oocyte; design: scale not given: the % may be the effect or the level left
[33] = Agonist activity at rat GABAA alpha-1F64C-beta-2 receptor mutant expressed in Xenopus laevis oocytes at -60 mV by Two-Electrode voltage clamp method; format: functional, cell-based; conditions: Oocyte
[34] = Agonist activity at rat GABAA alpha-1S68C-beta-2 receptor mutant expressed in Xenopus laevis oocytes at -60 mV at 30 mM by Two-Electrode voltage clamp method; format: functional, Oocyte; in short: as §6
[35] = molecular target: T2, Gamma-aminobutyric acid receptor subunit alpha-1; experiment: Agonist activity at rat wild type GABAA alpha-1-beta-2 receptor expressed in Xenopus laevis oocytes at -60 mV by Two-Electrode voltage clamp method; format: functional, cell-based, Oocyte

Chain of Gamma-aminobutyric acid receptor subunit alpha-3 (Rattus norvegicus) (P20236 whole entry): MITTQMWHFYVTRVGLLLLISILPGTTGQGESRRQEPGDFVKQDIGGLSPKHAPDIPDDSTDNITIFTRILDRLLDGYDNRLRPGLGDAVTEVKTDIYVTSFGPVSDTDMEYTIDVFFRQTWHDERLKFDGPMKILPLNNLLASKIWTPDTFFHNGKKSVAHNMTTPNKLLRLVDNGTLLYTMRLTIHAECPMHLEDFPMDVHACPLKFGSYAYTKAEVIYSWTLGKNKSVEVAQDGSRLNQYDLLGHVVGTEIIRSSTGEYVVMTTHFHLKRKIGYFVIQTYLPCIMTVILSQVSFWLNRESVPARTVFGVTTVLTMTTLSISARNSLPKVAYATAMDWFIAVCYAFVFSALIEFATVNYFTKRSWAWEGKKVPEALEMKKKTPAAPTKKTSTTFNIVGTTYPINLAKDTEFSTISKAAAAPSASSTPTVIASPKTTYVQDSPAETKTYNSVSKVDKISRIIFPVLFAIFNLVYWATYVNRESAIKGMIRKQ

Structure (SMILES) | Activity [1] | inhibition [2] | inhibition [3] | inhibition [5] | Activity [6] | inhibition [7] | IC50 [8] | logIC50 [9] | Activity [11] | IC50 [13] | logIC50 [14] | other results
Cc1nnc(C2CCNCC2)o1 | < 10% | 87% | 56% | 48% | < 10% | 91% | 76 µM | 1.88 | < 10% | 109 µM | 2.04 | Activity [4]: < 10%; Activity [10]: < 10%; Activity [12]: 29%
Oc1nnc(C2CCNCC2)o1 | 18% | 79% | 38% | 38% | 34% | 77% | 123 µM | 2.09 | 17% | 183 µM | 2.26 | Activity [15]: 41%; Activity [16]: 52%; Activity [17]: 42%
Cl.Sc1nnc(C2CCNCC2)o1 | 13% | 94% | 64% | 68% | 48% | 91% | 66 µM | 1.82 | 23% | – | 1.67 | Activity [18]: 60%; IC50 [19]: 46 µM; EC50 [20]: 10000 µM; Activity [21]: 80%; IC50 [22]: 56 µM; Activity [23]: 20%; Activity [24]: 39%; IC50 [25]: 59 µM; Activity [26]: 6.8%; Activity [27]: 40%; Activity [28]: 9%; Activity [29]: 77%; Activity [30]: 68%; Activity [31]: 3%; Activity [32]: 47%; EC50 [33]: 5500 µM; Activity [34]: 17%; EC50 [35]: 9500 µM
